Source: ChEMBL document CHEMBL1128510, “Potent inhibitors of acyl-CoA:cholesterol acyltransferase. Structure-activity relationships of novel N-(4-oxochroman-8-yl)amides” (J Med Chem, 1995)

What was measured:
[1] = Inhibition of rabbit small-intestinal Acyl coenzyme A:cholesterol acyltransferase 1; design: species or system Oryctolagus cuniculus
Method in brief: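 Source: intestinal mucosa microsomes from cholesterol-fed Japanese white rabbits. Mucosa homogenized in 40 mM phosphate pH 7.4 with 30 mM EDTA, 50 mM KCl and 0.1 M sucrose; spun 10000g for 30 min, then 105000g for 1 h, at 4 °C.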

Rattus norvegicus [2] = experiment: Serum total cholesterol-lowering activity in the cholesterol-fed rats expressed as the ratio of the observed reduction to the difference between the control and normal levels 100 (10 mg/kg po); assay type: functional
Method in brief: (§1)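 Male Wistar rats (8–9 weeks, 200 g, n = 6/group) on normal chow for 7 days, then a 2% cholesterol/1% cholic acid/12% coconut oil diet for 3 days. Compound in 0.5% methyl cellulose given orally once daily for 3 days at the listed dose; controls got vehicle. After a 16 h fast, aortic blood taken; serum cholesterol measured enzymatically. % change = (A−B)/(B−C)×100, with B = control and C = normal-diet rats.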

[3] = Ability to inhibit rabbit liver Acyl coenzyme A:cholesterol acyltransferase 1; design: species or system Oryctolagus cuniculus
Method in brief: (§2)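 Liver microsomes from Japanese white rabbits, prepared in 0.154 M phosphate buffer pH 7.4 with 40 mM NaF. Assay mix: 36 μM BSA, 2 mM DTT, 0.5 mg/mL microsomes, sonicated liposomes (PC:PS:cholesterol 3:1:8, 8 mg/mL cholesterol). Compound added as 1% (v/v) DMSO solution, preincubated 3 min at 37 °C. Reaction started with 43 μM [14C]oleoyl-CoA, 10 min at 37 °C. Cholesteryl oleate radioactivity measured; IC50 determined.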

Rattus norvegicus [4] = experiment: Serum total cholesterol-lowering activity in the cholesterol-fed rat expressed as the ratio of the observed reduction to the difference between the control and normal levels 100 (0.1 mg/kg po); assay type: functional; method in brief: as §1
Rattus norvegicus [5] = experiment: Serum total cholesterol-lowering activity in the cholesterol-fed rat expressed as the ratio of the observed reduction to the difference between the control and normal levels 100 (0.3 mg/kg, po); assay type: functional; method in brief: as §1
Rattus norvegicus [6] = species: Rattus norvegicus; experiment: IC50 is the concentration that inhibits 50% of the enzyme activity was evaluated by measuring the ability to inhibit acetyl-LDL-induced cholesteryl ester accumulation in rat peritoneal macrophages.; assay type: functional
Method in brief: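 Peritoneal macrophages from nonstimulated male Wistar rats (250–300 g), 3 × 10^6 per dish in 10% FBS-DMEM, adhered 2 h at 37 °C in 5% CO2. Washed in 3% BSA-DMEM, then incubated 16 h with 25 µg/mL acetylated human LDL, [14C]oleate-BSA and compound. Lipids extracted in hexane–2-propanol with [3H]cholesteryl oleate recovery standard. Cholesteryl oleate isolated by TLC and counted; IC50 determined for ester accumulation.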

Rattus norvegicus [7] = experiment: Serum total cholesterol-lowering activity in the cholesterol-fed rats expressed as the ratio of the observed reduction to the difference between the control and normal levels 100 (3 mg/kg po); assay type: functional; method in brief: as §1
[8] = Ability to inhibit rabbit liver Acyl coenzyme A:cholesterol acyltransferase 1.; design: species or system Oryctolagus cuniculus; method in brief: as §2
Rattus norvegicus [9] = experiment: Serum total cholesterol-lowering activity in the cholesterol-fed rats expressed as the ratio of the observed reduction to the difference between the control and normal levels 100. (0.3 mg/kg, po); assay type: functional; method in brief: as §1
Rattus norvegicus [10] = experiment: Serum total cholesterol-lowering activity in the cholesterol-fed rats expressed as the ratio of the observed reduction to the difference between the control and normal levels 100 (0.1 mg/kg po); assay type: functional; conditions: in the assay text read “1 mg/kg po” for “0.1 mg/kg po”; method in brief: as §1
Rattus norvegicus [11] = experiment: Serum total cholesterol-lowering activity in the cholesterol-fed rats expressed as the ratio of the observed reduction to the difference between the control and normal levels 100 (0.3 mg/kg po); assay type: functional; method in brief: as §1
Rattus norvegicus [12] = experiment: Serum total cholesterol-lowering activity in the cholesterol-fed rat expressed as the ratio of the observed reduction to the difference between the control and normal levels 100 (3 mg/kg po); assay type: functional; method in brief: as §1

| SMILES | IC50 [1] | other results |
| --- | --- | --- |
| CCCCCCCCCCCCC(C)(C)C(=O)Nc1c(OC)ccc2c1OCCC2=O | 7.5 nM |  |
| Cc1cc(C)c2c(c1NC(=O)C(C)(C)CCCCCOc1ccc(Cl)cc1)OCCC2=O | 400 nM |  |
| Cc1ccc2c(c1NC(=O)C(C)(C)CCCCCOc1ccc(Cl)cc1)OCCC2=O | 470 nM | Change (Rattus norvegicus [2]): -53% |
| CCCCCCCCCCOc1ccc2c(c1NC(=O)C(C)(C)CCCCCCOc1ccc(Cl)cc1)OCCC2=O | 140 nM |  |
| CCCCCCCCCCC(C)(C)C(=O)Nc1c(Cl)ccc2c1OCCC2=O | 150 nM |  |
| COc1ccc2c(c1NC(=O)C(C)(C)CCCCCCOCC(C)C)OCCC2=O | 26 nM |  |
| Cc1ccc2c(c1NC(=O)c1ccccc1)OCCC2=O | > 1000 nM |  |
| CCCCCCCCCCC1(C(=O)Nc2c(C)ccc3c2OCCC3=O)CCCC1 | 170 nM |  |
| COc1ccc2c(c1NC(=O)C(C)(C)CCCc1ccc(CC(C)C)cc1)OCCC2=O | 17 nM |  |
| CCCCCCCCCCC(C)(C)C(=O)Nc1c(OC)ccc2c(=O)ccoc12 | 77 nM |  |
| CCCCCCCCCCC(C)(C)C(=O)Nc1c(OC)ccc2c1OCCC2=O | 13 nM | IC50 [3]: 16 nM; Change (Rattus norvegicus [4]): -61%; Change (Rattus norvegicus [5]): -66%; IC50 (Rattus norvegicus [6]): 160 nM |
| COc1ccc2c(c1NC(=O)C(C)(C)CCCCCCc1ccccc1)OCCC2=O | 44 nM |  |
| Cc1ccc2c(=O)ccoc2c1NC(=O)C(C)(C)CCCCCOc1ccc(Cl)cc1 | > 500 nM |  |
| CCCCCCCCCCC(C)(C)C(=O)Nc1c(OC)ccc2c1OCCC2 | 180 nM |  |
| CCCCCCCCCCOc1cc(C)c(C(=O)Nc2c(OC)ccc3c2OCCC3=O)c(C)c1 | > 200 nM |  |
| CCCCCCCCCCC(C)(C)C(=O)Nc1c(OC)ccc2c(=O)cc(CC)oc12 | 780 nM |  |
| CCCCCCOc1ccc(CCCC(C)(C)C(=O)Nc2c(OC)ccc3c2OCCC3=O)cc1 | 16 nM | Change (Rattus norvegicus [7]): -65% |
| CCCCCCCCCCC(C)(C)C(=O)Nc1c(C)ccc2c1OCCC2=O | 210 nM |  |
| COc1ccc2c(c1NC(=O)c1ccc(OCCCCCCOc3ccc(Cl)cc3)cc1)OCCC2=O | 26 nM | IC50 [8]: 59 nM; Change (Rattus norvegicus [7]): -79%; Change (Rattus norvegicus [9]): -56%; IC50 (Rattus norvegicus [6]): 220 nM |
| COc1ccc(C(=O)Nc2c(C)ccc3c2OCCC3=O)cc1 | > 1000 nM |  |
| CC(C)(C)C(=O)Nc1c(OCCCCCCc2ccccc2)ccc2c1OCCC2=O | 24 nM |  |
| COc1ccc2c(c1NC(=O)c1ccc(OCCCCCCOCC(C)C)cc1)OCCC2=O | 40 nM |  |

| SMILES | IC50 [1] | other results |
| --- | --- | --- |
| Cc1ccc2c(c1NC(=O)C(C)(C)Cc1ccccc1)OCCC2=O | > 1000 nM |  |
| CCCCCCCCCCC(C)(C)C(=O)Nc1c2c(cc([N+](=O)[O-])c1OC)C(=O)CCO2 | 34 nM |  |
| CCCOCCCCCCC(C)(C)C(=O)Nc1c(OC)ccc2c1OCCC2=O | 30 nM |  |
| COc1ccc2c(c1NC(=O)C(C)(C)CCCCCCOc1ccc(Cl)cc1)C(=O)CCO2 | 180 nM |  |
| CCCCCCCCCCOc1ccc2c(c1NC(=O)C(C)(C)CCCCCCCCCC)OCCC2=O | 850 nM |  |
| CCCCCCCCCCOc1ccc(C(=O)Nc2c(OC)ccc3c2OCCC3=O)cc1 | 12 nM |  |
| CCCCCCCCCCC(C)(C)C(=O)Nc1c2c(cc(N(C)C)c1OC)C(=O)CCO2 | > 200 nM |  |
| CCCCCCCCCCOc1ccc(C(=O)Nc2c(OCCCCCCCCCC)ccc3c2OCCC3=O)cc1 | > 100 nM |  |
| CCCc1ccc(CCCC(C)(C)C(=O)Nc2c(OC)ccc3c2OCCC3=O)cc1 | 27 nM | Change (Rattus norvegicus [10]): -54% |
| COc1ccc2c(c1NC(=O)C(C)(C)CCCCCCOc1ccc(Cl)cc1)OCCC2=O | 64 nM | Change (Rattus norvegicus [11]): -53%; Change (Rattus norvegicus [9]): -53% |
| COc1ccc(OCCCCOc2ccc3c(c2NC(=O)C(C)(C)C)OCCC3=O)cc1 | 43 nM |  |
| CCCCCCCCCCC(C)(C)C(=O)Nc1c(OC)c(NC)cc2c1OCCC2=O | 49 nM |  |
| CCCCCCCCCCC1(C(=O)Nc2c(C)ccc3c2NCCC3=O)CCCC1 | 430 nM |  |
| Cc1ccc2c(c1NC(=O)C(C)(C)CCCCOc1ccc(Cl)cc1)OCCC2=O | 510 nM |  |
| CCCCCCCCC(C)(C)C(=O)Nc1c(OC)ccc2c1OCCC2=O | 31 nM |  |
| CCCCCCCCCCC(C)(C)C(=O)Nc1c(OCCC)ccc2c1OCCC2=O | 14 nM |  |
| CCCCCCCCCCOc1ccc2c(c1NC(C)=O)OCCC2=O | 300 nM |  |
| CCCCCCCCCCOc1ccc2c(c1NC(=O)C(C)(C)C)OCCC2=O | 14 nM | IC50 [3]: 22 nM; Change (Rattus norvegicus [5]): -45%; IC50 (Rattus norvegicus [6]): 130 nM |
| CCCCCCCCCCOc1ccc2c(=O)ccoc2c1NC(=O)C(C)(C)C | 130 nM |  |
| CCCCCCCCCCOc1ccc2c(c1NC(=O)c1ccc(OCCCCCCOc3ccc(Cl)cc3)cc1)OCCC2=O | 540 nM |  |
| CCCCCCCCCCC(C)(C)C(=O)Nc1c(OC)cc(OC)cc1OC [CL-976] | 140 nM | IC50 [3]: 149 nM; Change (Rattus norvegicus [12]): -50%; IC50 (Rattus norvegicus [6]): 3800 nM |
